According to ChEMBL document CHEMBL1828577, “Design and synthesis of some new thiophene, thienopyrimidine and thienothiadiazine derivatives of antipyrine as potential antimicrobial agents” (2011):
≈ marks a conversion by molar mass, not a printed value. Calls of active or inactive are those of the source. The rule behind the calls is not given here.

Assays:
Assay type in all cases: functional
[1] = tested on: Escherichia coli; assay: Antibacterial activity against Escherichia coli RCMB 000103 at 10 mg/ml after 24 hrs by agar well diffusion method; details: for zone of inhibition at 10000 µg/mL: RCMB 000103, 24 h, read-out: DIZ
Outline: (§1)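 Agar well diffusion on nutrient agar (tryptone 1%, yeast extract 0.5%, NaCl 0.5%, agar 1%, pH 7.0). Plates spread with centrifuged pellets from a 24 h culture (about 10^4-10^6 CFU/ml). 100 µl of sample at 10 mg/mL in DMSO per 6 mm well, DMSO control. Incubated at 37 °C for 24 h. Inhibition zone diameter (mm) caliper-read three times; test run three times; mean ± SD.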

[2] = tested on: Candida albicans; assay: Antifungal activity against Candida albicans RCMB 052002 at 10 mg/ml after 3 to 4 days by agar well diffusion method; details: for zone of inhibition at 10000 µg/mL: read-out: DIZ
Outline: (§2)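 Agar well diffusion on Sabouraud dextrose agar (glucose–peptone–agar 40:10:15). Culture grown in Sabouraud broth for 3-4 days to 10^5 CFU mL⁻¹; 0.1 mL spread per plate. Wells sealed at the bottom with 0.8% soft agar, then loaded with 100 µl sample at 10 mg mL⁻¹ in DMSO; DMSO control. Incubated at 30 °C for 3–4 days. Zone caliper-read three times; triplicate tests; mean ± SD.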

[3] = tested on: Staphylococcus aureus; assay: Antibacterial activity against Staphylococcus aureus RCMB 000106 at 10 mg/ml after 24 hrs by agar well diffusion method; details: for zone of inhibition at 10000 µg/mL: RCMB 000106, 24 h, read-out: DIZ; outline: as §1
[4] = tested on: Bacillus subtilis; assay: Antibacterial activity against Bacillus subtilis RCMB 000107 at 10 mg/ml after 24 hrs by agar well diffusion method; details: for zone of inhibition at 10000 µg/mL: RCMB 000107, 24 h, read-out: DIZ; outline: as §1
[5] = tested on: Syncephalastrum racemosum; assay: Antifungal activity against Syncephalastrum racemosum RCMB 052003 at 10 mg/ml after 3 to 4 days by agar well diffusion method; details: for zone of inhibition at 10000 µg/mL: read-out: DIZ; outline: as §2
[6] = tested on: Aspergillus fumigatus; assay: Antifungal activity against Aspergillus fumigatus RCMB 002003 at 10 mg/ml after 3 to 4 days by agar well diffusion method; details: for zone of inhibition at 10000 µg/mL: read-out: DIZ; outline: as §2
[7] = tested on: Pseudomonas aeruginosa; assay: Antibacterial activity against Pseudomonas aeruginosa RCMB 000102 at 10 mg/ml after 24 hrs by agar well diffusion method; details: for zone of inhibition at 10000 µg/mL: RCMB 000102, 24 h, read-out: DIZ; outline: as §1
[8] = tested on: Geotrichum candidum; assay: Antifungal activity against Geotrichum candidum RCMB 052006 at 10 mg/ml after 3 to 4 days by agar well diffusion method; details: for zone of inhibition at 10000 µg/mL: read-out: DIZ; outline: as §2
[9] = tested on: Bacillus subtilis; assay: Antibacterial activity against Bacillus subtilis RCMB 000107 at 30 mg/ml after 24 hrs by agar well diffusion method; details: RCMB 000107, 24 h, read-out: DIZ
[10] = tested on: Staphylococcus aureus; assay: Antibacterial activity against Staphylococcus aureus RCMB 000106 at 30 mg/ml after 24 hrs by agar well diffusion method; details: RCMB 000106, 24 h, read-out: DIZ
[11] = tested on: Syncephalastrum racemosum; assay: Antifungal activity against Syncephalastrum racemosum RCMB 052003 after 3 to 4 days by two fold serial dilution method
Outline: (§3)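 MIC by agar plate method. Two-fold serial dilutions in Sabouraud dextrose broth, autoclaved at 121 °C for 25 min; DMSO control. Loop of culture diluted to 10⁵–10⁶ CFU mL⁻¹. Incubated at 30 °C for 3–4 days, then colonies counted. MIC taken as the lowest concentration fully inhibiting growth relative to control, ignoring a single colony or faint haze.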

[12] = tested on: Pseudomonas aeruginosa; assay: Antibacterial activity against Pseudomonas aeruginosa RCMB 000102 after 24 hrs by two fold serial dilution method; details: RCMB 000102, 24 h
Outline: (§4)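 MIC by agar plate method. Two-fold serial dilutions in nutrient broth (beef extract 5 g, peptone 10 g per litre, pH 7.0), autoclaved at 121 °C for 25 min; DMSO control. Loop inoculum diluted to 10⁵–10⁶ CFU mL⁻¹. Incubated at 37 °C for 24 h, then colonies counted. MIC taken as the lowest concentration giving complete inhibition, ignoring a single colony or faint haze.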

[13] = tested on: Bacillus subtilis; assay: Antibacterial activity against Bacillus subtilis RCMB 000107 after 24 hrs by two fold serial dilution method; details: RCMB 000107, 24 h; outline: as §4
[14] = tested on: Staphylococcus aureus; assay: Antibacterial activity against Staphylococcus aureus RCMB 000106 after 24 hrs by two fold serial dilution method; details: RCMB 000106, 24 h; outline: as §4
[15] = tested on: Escherichia coli; assay: Antibacterial activity against Escherichia coli RCMB 000103 after 24 hrs by two fold serial dilution method; details: RCMB 000103, 24 h; outline: as §4
[16] = tested on: Geotrichum candidum; assay: Antifungal activity against Geotrichum candidum RCMB 052006 after 3 to 4 days by two fold serial dilution method; outline: as §3
[17] = tested on: Candida albicans; assay: Antifungal activity against Candida albicans RCMB 052002 after 3 to 4 days by two fold serial dilution method; outline: as §3
[18] = tested on: Aspergillus fumigatus; assay: Antifungal activity against Aspergillus fumigatus RCMB 002003 after 3 to 4 days by two fold serial dilution method; outline: as §3

| Structure (SMILES) | diameter of the inhibition zone (DIZ) [1] | zone of inhibition at 10000 µg/mL [2] [mm] | zone of inhibition at 10000 µg/mL [3] [mm] | zone of inhibition at 10000 µg/mL [4] [mm] | zone of inhibition at 10000 µg/mL [5] [mm] | zone of inhibition at 10000 µg/mL [6] [mm] | diameter of the inhibition zone (DIZ) [7] | zone of inhibition at 10000 µg/mL [8] [mm] | MIC [11] [µg/mL] | zone of inhibition at 10000 µg/mL [1] [mm] | MIC [12] [µg/mL] | MIC [13] [µg/mL] | MIC [14] [µg/mL] | MIC [15] [µg/mL] | MIC [16] [µg/mL] | MIC [17] [µg/mL] | MIC [18] [µg/mL] | zone of inhibition at 10000 µg/mL [7] [mm] | other results |
| --- | --- | --- | --- | --- | --- | --- | --- | --- | --- | --- | --- | --- | --- | --- | --- | --- | --- | --- | --- |
| Cc1c(Nc2csc3c2C(=O)N[S+]([O-])N3)c(=O)n(-c2ccccc2)n1C (configuration not stated) | inactive | 13.4 | 18.3 | 19.2 | 10.6 | 15.1 | inactive | 14.4 |  |  |  |  |  |  |  |  |  |  |  |
| CC1(C)S[C@@H]2[C@H](NC(=O)Cc3ccccc3)C(=O)N2[C@H]1C(=O)O [PENICILLIN G] |  |  |  |  |  |  |  |  |  |  |  |  |  |  |  |  |  |  | zone of inhibition at 30000 µg/mL [9]: 32.5 mm; zone of inhibition at 30000 µg/mL [10]: 29.4 mm |
| Cc1c(Nc2csc(NC(=O)CCl)c2C#N)c(=O)n(-c2ccccc2)n1C |  | 15.4 | 19.4 | 24.1 | 11.2 | 20.1 |  | 18.3 | 313 (≈ 779 µM) | 16.2 | 39 (≈ 97 µM) | 19 (≈ 47.3 µM) | 39 (≈ 97 µM) | 78 (≈ 194 µM) | 78 (≈ 194 µM) | 156 (≈ 388 µM) | 39 (≈ 97 µM) | 18.9 |  |
| Cc1c(Nc2csc(N)c2C#N)c(=O)n(-c2ccccc2)n1C |  | 17.2 | 23.9 | 27.2 | 18.9 | 24.3 |  | 22.4 | 39 (≈ 120 µM) | 24.4 | 39 (≈ 120 µM) | 9.5 (≈ 29.2 µM) | 19 (≈ 58.4 µM) | 19 (≈ 58.4 µM) | 19 (≈ 58.4 µM) | 39 (≈ 120 µM) | 19 (≈ 58.4 µM) | 22.8 |  |
| CCOC(=O)c1c(Nc2c(C)n(C)n(-c3ccccc3)c2=O)csc1N |  | 16.4 | 20.2 | 25.3 | 18.2 | 22.1 |  | 22 | 39 (≈ 105 µM) | 23.8 | 39 (≈ 105 µM) | 19 (≈ 51 µM) | 39 (≈ 105 µM) | 19 (≈ 51 µM) | 39 (≈ 105 µM) | 78 (≈ 209 µM) | 19 (≈ 51 µM) | 20.8 |  |
| Cc1c(Nc2csc(N)c2C(N)=O)c(=O)n(-c2ccccc2)n1C | inactive |  |  |  |  |  | inactive |  |  |  |  |  |  |  |  |  |  |  | diameter of the inhibition zone (DIZ) [2]: inactive; diameter of the inhibition zone (DIZ) [3]: inactive; diameter of the inhibition zone (DIZ) [4]: inactive; diameter of the inhibition zone (DIZ) [5]: inactive; diameter of the inhibition zone (DIZ) [6]: inactive; diameter of the inhibition zone (DIZ) [8]: inactive |
| Cc1c(NC(=O)/C=C/c2cccs2)c(=O)n(-c2ccccc2)n1C | inactive | 13.4 | 11 | 11.2 |  | 14.2 | inactive |  |  |  |  |  |  |  |  |  |  |  | diameter of the inhibition zone (DIZ) [5]: inactive; diameter of the inhibition zone (DIZ) [8]: inactive |
| Cc1c(NC(=O)CC(=O)C(=O)NN)c(=O)n(-c2ccccc2)n1C | inactive |  | 17.2 | 14.4 | 13.4 | 11.2 | inactive | 13.4 |  |  |  |  |  |  |  |  |  |  | diameter of the inhibition zone (DIZ) [2]: inactive |
